Reference: PMC2761715 (Molecular cancer therapeutics, 2009)

How the values were obtained:
Format in all cases: cell-based
8226 cells = assay: Cell death analysis, annexin V, FACS; conditions: addition of 3-MA, supplemental data S5
H929 cells [1] = assay: Reactive oxygen species; conditions: NAC 10 mM; supplementary data S7
LC3 = assay: LC3-I to LC3-II conversion, western blot
Method in brief: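 H929 or 8226 cells exposed 4 h to test peptide or scrambled peptide (50 µg/ml H929; 100 µg/ml 8226) or 100 uM tunicamycin; NAC arm: H929 at 4 × 10^5 cells/ml, 10 mM NAC 30 min then 50 µg/ml for 4 h. Lysed on ice in NP-40/Tris pH 7.6 buffer with protease/phosphatase inhibitors; 10 µg protein, 8% SDS-PAGE, PVDF blot for LC3-I/II.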

H929 cells [2] = assay: Mitochondrial membrane potential; conditions: H929, NAC 10 mM 30 min, then HYD1 50 µg/ml 4 hrs; Figure 5C
Method in brief: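 H929 cells (4 × 10^5 cells/ml) pretreated 30 min with 10 mM NAC, then test compound 50 µg/ml for a further 4 h. Cells stained 15 min with 15 nM DiOC6, PBS-washed and resuspended, then loss of Δψm measured by flow cytometry; n=9.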

H929 cells [3] = assay: Neutral comet assay; conditions: H929, 6 hours, 50 ug/ml HYD1 or HYDS or 50 ng/ml TRAIL, n=150; Figure 3D
Method in brief: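 Neutral comet assay on H929 cells given 50 µg/ml test peptide, scrambled peptide, or 50 ng/ml TRAIL (positive control) for 6 h. 5,000 cells pelleted, taken up in PBS agar, layered onto frosted slides and run under neutral conditions. Comet moments measured from 50 images per treatment by CCD camera; n=150.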

How did the “sensitization to HYD1 induced cell death” value (8226 cells) turn out when `Cn1cnc(N)c2ncnc1-2` [3-MA, 3-Methyladenine] was run?
The value was “sensitized 8226 cells to HYD1 induced cell death”.

With `CC(=O)N[C@@H](CS)C(=O)O` [NAC, N-acetyl-L-cysteine] as the molecule, how does the “inhibition of ROS production by NAC” value (H929 cells [1]) read?
The value was “effective in inhibiting the production of ROS”.

And the “reversal of HYD1-induced increase in LC3-II by NAC” value (LC3; H929, NAC 10 mM 30 min, then HYD1 50 µg/ml 4 hrs, Figure 5D)?
Its value is “completely reversed”.

And the “reversal of HYD1-induced loss in Δψm by NAC” value (H929 cells [2])?
Its value is “not reversed by pretreatment with NAC”.

For TRAIL, which “comet moments (double stranded DNA breaks)” value (H929 cells [3]) is on record?
Its value is “significant increase in comet moments”.

With Tunicamycin as the molecule, how does the “conversion of LC3-I to LC3-II” value (LC3; 4 hour treatment, 50 µg/ml HYD1 for H929, 100 ug/ml for 8226, 100 uM tunicamycin) read?
Its value is “increased conversion of LC3-I to LC3-II”.
